Activity calls are given as the source filed them. The calls are words filed in the database; no cut-off is given here.
Legend:
PC-12 [1] = assay: Neuroprotective activity against NaN3-induced cell injury in rat PC12 cells assessed as cell survival rate at 5 uM measured after 24 hrs by CCK-8 assay (reference value: 49.9 to 52%); type: functional; conditions: read-out: Survival
PC-12 [2] = assay: Neuroprotective activity against NaN3-induced cell injury in rat PC12 cells assessed as cell survival rate at 10 uM measured after 24 hrs by CCK-8 assay (reference value: 49.9 to 52%); type: functional; conditions: read-out: Survival
PC-12 [3] = assay: Neuroprotective activity against NaN3-induced cell injury in rat PC12 cells assessed as cell survival rate at 20 uM measured after 24 hrs by CCK-8 assay (reference value: 49.9 to 52%); type: functional; conditions: read-out: Survival
PC-12 [4] = assay: Neuroprotective activity against NaN3-induced cell injury in rat PC12 cells assessed as cell survival rate at 40 uM measured after 24 hrs by CCK-8 assay (reference value: 49.9 to 52%); type: functional; conditions: read-out: Survival
PC-12 [5] = assay: Neuroprotective activity against NaN3-induced cell injury in rat PC12 cells assessed as cell survival rate at 80 uM measured after 24 hrs by CCK-8 assay (reference value: 49.9 to 52%); type: functional; conditions: read-out: Survival
PC-12 [6] = assay: Neuroprotective activity against NaN3-induced cell injury in rat PC12 cells assessed as cell survival rate at 100 uM measured after 24 hrs by CCK-8 assay (reference value: 49.9 to 52%); type: functional; conditions: read-out: Survival
PC-12 [7] = assay: Neuroprotective activity against NaN3-induced cell injury in rat PC12 cells assessed as cell survival rate at 5 uM measured after 24 hrs by CCK-8 assay (reference value: 50%); type: functional; conditions: read-out: Survival
PC-12 [8] = assay: Neuroprotective activity against NaN3-induced cell injury in rat PC12 cells assessed as cell survival rate at 10 uM measured after 24 hrs by CCK-8 assay (reference value: 50%); type: functional; conditions: read-out: Survival
PC-12 [9] = assay: Neuroprotective activity in rat PC12 cells assessed as reduction in NaN3-induced LDH release at 5 to 10 uM measured by LDH release assay (reference value: 411.84 to 416.67 U/L); type: functional; conditions: dose 5-10 µM
PC-12 [10] = assay: Neuroprotective activity in rat PC12 cells assessed as reduction in NaN3-induced MDA release at 5 uM measured (reference value: 253 nmol/mL); type: functional
PC-12 [11] = assay: Neuroprotective activity in rat PC12 cells assessed as prevention of NaN3-induced decrease in SOD release at 5 to 20 uM measured (reference value: 54 U/mg of protein); type: functional; conditions: dose 5-20 µM
[12] = target: T1, Cav1.2 (L-type calcium channel alpha1c/beta2a/alpha2delta1) (Homo sapiens, UniProt P54289+Q08289+Q13936); assay: Inhibition of human alpha1c/beta2a/alpha2delta1 Cav1.2 expressed in HEK293 cells assessed as time course of inhibition of membrane potential measured after washout with external solution at 10 uM by manual patch clamp technique; type: cell-based
Procedure, shortened: (§1)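 HEK-293 cells stably expressing hCav1.2 (α1C/β2a/α2δ1), induced with tetracycline 1 μg/mL for 24 h. Perforated whole-cell manual patch clamp (amphotericin B 250 μg/mL in pipette; Cs-methanesulfonate internal, pH 7.2) at 24 °C. Holding potential −90 mV, 1000 ms prepulse inactivating 20% of channels, then a 50 ms step to 0 mV, repeated every 15 s. I_Ca-L followed over time, then washout with external solution. Final ethanol/DMSO ≤1.00%.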

[13] = target: T1, Cav1.2 (L-type calcium channel alpha1c/beta2a/alpha2delta1); assay: Inhibition of human alpha1c/beta2a/alpha2delta1 Cav1.2 expressed in HEK293 cells assessed as time course of inhibition of membrane potential measured after washout with external solution at 30 uM by manual patch clamp technique; type: cell-based; procedure, shortened: as §1
[14] = target: T1, Cav1.2 (L-type calcium channel alpha1c/beta2a/alpha2delta1); assay: Inhibition of human alpha1c/beta2a/alpha2delta1 Cav1.2 expressed in HEK293 cells assessed as time course of inhibition of membrane potential measured after washout with external solution at 100 uM by manual patch clamp technique; type: cell-based; procedure, shortened: as §1
[15] = target: L-type calcium channel alpha-1c/beta-2/alpha2delta-1 (Homo sapiens, UniProt P54289+Q08289+Q13936); assay: Inhibition of human alpha1c/beta2a/alpha2delta1 Cav1.2 expressed in HEK293 cells assessed as time course of inhibition of membrane potential measured after washout with external solution by manual patch clamp technique; type: cell-based; procedure, shortened: as §1
PC-12 [16] = assay: Neurotrophic activity in rat PC12 cells assessed as cell survival rate at 1 uM measured after 24 hrs by CCK-8 assay (reference value: 50%); conditions: PC-12, 24 h
PC-12 [17] = assay: Neuroprotective activity against NaN3-induced cell injury in rat PC-12 cells assessed as cell survival rate at 2 to 8 uM measured after 24 hrs by CCK-8 assay (reference value: 50%); type: functional; conditions: dose 2-8 µM
PC-12 [18] = assay: Neuroprotective activity in rat PC12 cells assessed as reduction in NaN3-induced LDH release at 4 uM measured by LDH release assay (reference value: 411.84 to 416.67 U/L); type: functional
Procedure, shortened: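 PC12 injury model: glucose-free, serum-free RPMI 1640. Pretreatment 4 μM, 1 h before NaN3, then 24 h with NaN3. Cells disrupted by ultrasonication and centrifuged at 10 000 rpm for 10 min at 4 °C. Supernatant LDH measured with a commercial kit, in U/L. n = 3 independent experiments.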

[19] = target: L-type calcium channel alpha-1c/beta-2/alpha2delta-1 (Homo sapiens, UniProt P54289+Q13936+Q08289); assay: Irreversible inhibition of human alpha1c/beta2a/alpha2delta1 Cav1.2 expressed in HEK293 cells assessed as decrease in membrane potential measured after washout with external solution at 100 uM by manual patch clamp technique; type: cell-based; conditions: hek293, 100 µM; procedure, shortened: as §1
PC-12 [20] = assay: Neuroprotective activity against NaN3-induced cell injury in rat PC12 cells assessed as cell survival rate at 20 uM measured after 24 hrs by CCK-8 assay (reference value: 50%); type: functional; conditions: read-out: Survival
PC-12 [21] = assay: Neuroprotective activity against NaN3-induced cell injury in rat PC12 cells assessed as cell survival rate at 40 uM measured after 24 hrs by CCK-8 assay (reference value: 50%); type: functional; conditions: read-out: Survival
PC-12 [22] = assay: Neuroprotective activity in rat PC12 cells assessed as prevention of NaN3-induced apoptosis at 5 to 10 uM measured after 24 hrs by Hoechst staining based assay; type: functional, cell-based; conditions: dose 5-10 µM
Procedure, shortened: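 PC12 cells plated at about 1 × 10⁵ per well and cultured overnight. Pretreated 1 h with 5, 10 or 20 μM compound, then NaN₃ for 24 h in glucose-free, serum-free RPMI 1640 after two washes in glucose-free EBSS pH 7.5. Cells fixed 30 min in methanol, stained with Hoechst 33258 for 10 min at 37 °C in the dark, and scored for nuclear morphology by fluorescence microscopy (ex 350/em 461 nm).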

T1 sequence (P54289 25-956 limits assumed): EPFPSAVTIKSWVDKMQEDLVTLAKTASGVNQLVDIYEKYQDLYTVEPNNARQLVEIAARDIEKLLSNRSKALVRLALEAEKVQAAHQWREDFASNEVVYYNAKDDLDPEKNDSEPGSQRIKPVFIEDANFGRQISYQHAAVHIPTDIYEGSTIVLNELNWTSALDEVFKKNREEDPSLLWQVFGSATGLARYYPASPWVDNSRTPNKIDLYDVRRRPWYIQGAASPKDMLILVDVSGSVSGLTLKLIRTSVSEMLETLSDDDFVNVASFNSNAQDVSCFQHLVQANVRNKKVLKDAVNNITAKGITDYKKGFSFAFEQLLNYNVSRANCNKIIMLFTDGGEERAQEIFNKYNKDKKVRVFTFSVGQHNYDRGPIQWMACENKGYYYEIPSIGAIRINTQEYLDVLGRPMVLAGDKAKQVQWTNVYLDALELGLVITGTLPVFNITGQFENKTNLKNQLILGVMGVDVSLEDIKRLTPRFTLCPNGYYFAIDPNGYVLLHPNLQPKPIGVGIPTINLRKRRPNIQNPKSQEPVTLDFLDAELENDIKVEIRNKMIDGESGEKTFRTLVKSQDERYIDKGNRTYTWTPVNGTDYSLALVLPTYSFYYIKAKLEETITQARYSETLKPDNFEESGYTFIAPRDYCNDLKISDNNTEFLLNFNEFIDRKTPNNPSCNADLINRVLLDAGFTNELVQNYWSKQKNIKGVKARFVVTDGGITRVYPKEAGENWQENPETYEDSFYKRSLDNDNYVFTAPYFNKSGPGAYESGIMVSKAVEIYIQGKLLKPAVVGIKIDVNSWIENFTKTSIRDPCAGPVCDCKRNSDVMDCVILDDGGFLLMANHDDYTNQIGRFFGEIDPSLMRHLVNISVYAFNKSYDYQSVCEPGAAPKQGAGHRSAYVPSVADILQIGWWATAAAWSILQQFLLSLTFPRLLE
T1 sequence (P54289 957-1103 limits assumed): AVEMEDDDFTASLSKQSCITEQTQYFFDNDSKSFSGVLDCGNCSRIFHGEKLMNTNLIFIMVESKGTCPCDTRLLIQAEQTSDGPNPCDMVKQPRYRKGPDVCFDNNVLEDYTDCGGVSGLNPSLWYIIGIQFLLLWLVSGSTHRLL
T1 sequence (Q08289 whole entry): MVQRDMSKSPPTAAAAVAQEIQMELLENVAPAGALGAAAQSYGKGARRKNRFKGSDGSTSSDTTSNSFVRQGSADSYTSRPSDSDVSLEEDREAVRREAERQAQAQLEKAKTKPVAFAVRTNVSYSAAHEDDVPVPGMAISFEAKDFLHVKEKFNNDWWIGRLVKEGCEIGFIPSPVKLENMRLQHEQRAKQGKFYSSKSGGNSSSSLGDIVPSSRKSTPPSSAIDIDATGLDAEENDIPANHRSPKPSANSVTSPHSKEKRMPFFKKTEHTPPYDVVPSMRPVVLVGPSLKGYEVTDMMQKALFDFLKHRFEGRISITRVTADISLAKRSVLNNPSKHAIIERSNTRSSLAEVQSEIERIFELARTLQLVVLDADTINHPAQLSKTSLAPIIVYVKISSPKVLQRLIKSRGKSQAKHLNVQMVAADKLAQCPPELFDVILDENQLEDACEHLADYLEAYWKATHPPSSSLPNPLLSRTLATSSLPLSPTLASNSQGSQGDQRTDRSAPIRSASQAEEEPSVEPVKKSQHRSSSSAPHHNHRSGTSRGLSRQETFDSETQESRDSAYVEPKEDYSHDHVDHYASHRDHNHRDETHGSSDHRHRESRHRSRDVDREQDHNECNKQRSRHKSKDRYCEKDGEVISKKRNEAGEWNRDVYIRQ
T1 sequence (Q13936 whole entry): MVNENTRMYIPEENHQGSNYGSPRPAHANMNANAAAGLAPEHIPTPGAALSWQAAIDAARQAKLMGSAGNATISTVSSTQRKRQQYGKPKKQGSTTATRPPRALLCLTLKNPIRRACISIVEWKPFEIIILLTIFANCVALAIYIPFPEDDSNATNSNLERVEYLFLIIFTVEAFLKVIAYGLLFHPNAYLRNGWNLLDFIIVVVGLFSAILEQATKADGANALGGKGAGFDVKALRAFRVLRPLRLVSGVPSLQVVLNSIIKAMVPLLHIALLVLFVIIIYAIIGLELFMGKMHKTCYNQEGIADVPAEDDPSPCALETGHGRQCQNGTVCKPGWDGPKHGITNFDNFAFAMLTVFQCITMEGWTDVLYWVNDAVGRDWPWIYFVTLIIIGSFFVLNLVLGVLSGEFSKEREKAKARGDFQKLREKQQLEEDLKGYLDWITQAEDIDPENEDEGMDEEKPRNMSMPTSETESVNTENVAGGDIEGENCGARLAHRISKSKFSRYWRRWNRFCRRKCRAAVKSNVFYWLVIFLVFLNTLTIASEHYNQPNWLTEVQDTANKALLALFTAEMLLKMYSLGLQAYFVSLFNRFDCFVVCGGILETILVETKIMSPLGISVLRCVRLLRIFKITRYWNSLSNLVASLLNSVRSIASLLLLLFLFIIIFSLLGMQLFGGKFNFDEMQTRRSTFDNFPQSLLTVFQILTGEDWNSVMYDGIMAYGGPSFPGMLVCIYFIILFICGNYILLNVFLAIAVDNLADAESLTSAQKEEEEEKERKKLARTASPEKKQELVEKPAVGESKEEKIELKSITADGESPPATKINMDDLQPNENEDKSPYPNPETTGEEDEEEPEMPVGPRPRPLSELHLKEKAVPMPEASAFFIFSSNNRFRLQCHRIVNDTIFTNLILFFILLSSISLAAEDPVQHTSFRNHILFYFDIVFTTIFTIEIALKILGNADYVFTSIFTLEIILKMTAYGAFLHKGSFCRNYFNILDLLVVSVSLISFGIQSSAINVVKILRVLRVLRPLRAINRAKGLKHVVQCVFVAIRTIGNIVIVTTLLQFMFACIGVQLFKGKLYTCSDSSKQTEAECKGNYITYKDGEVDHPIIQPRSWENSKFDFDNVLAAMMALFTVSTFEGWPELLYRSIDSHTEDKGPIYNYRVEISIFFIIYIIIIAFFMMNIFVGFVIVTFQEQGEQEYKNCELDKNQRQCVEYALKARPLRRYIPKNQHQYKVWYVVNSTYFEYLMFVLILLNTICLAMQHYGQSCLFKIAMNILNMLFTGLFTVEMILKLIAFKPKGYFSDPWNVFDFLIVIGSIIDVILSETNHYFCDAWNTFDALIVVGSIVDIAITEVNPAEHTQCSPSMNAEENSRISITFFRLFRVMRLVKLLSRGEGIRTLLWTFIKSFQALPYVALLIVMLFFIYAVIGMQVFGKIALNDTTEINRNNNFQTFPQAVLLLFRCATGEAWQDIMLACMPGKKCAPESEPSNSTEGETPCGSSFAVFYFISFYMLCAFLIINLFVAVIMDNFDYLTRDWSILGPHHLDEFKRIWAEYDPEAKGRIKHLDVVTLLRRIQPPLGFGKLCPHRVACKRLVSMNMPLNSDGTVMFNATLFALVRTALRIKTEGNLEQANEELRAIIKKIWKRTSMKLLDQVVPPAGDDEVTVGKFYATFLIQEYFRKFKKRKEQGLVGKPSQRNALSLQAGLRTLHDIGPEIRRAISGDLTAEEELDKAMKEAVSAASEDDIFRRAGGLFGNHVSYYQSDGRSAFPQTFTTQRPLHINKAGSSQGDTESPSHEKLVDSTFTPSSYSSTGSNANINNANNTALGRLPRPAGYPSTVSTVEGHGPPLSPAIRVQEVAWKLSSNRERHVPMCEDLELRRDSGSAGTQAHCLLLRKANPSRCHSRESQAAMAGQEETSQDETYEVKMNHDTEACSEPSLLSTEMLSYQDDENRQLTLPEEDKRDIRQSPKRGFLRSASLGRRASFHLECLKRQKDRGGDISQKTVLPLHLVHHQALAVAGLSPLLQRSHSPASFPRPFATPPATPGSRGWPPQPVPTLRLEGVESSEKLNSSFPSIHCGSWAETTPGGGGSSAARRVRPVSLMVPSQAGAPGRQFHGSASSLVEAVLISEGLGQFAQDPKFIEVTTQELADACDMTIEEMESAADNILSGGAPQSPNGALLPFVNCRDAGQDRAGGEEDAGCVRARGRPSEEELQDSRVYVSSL
Chain of L-type calcium channel alpha-1c/beta-2/alpha2delta-1 (Homo sapiens, UniProt P54289+Q08289+Q13936) (P54289 25-956 limits assumed): as the sequence (P54289 25-956 limits assumed) above
Chain of L-type calcium channel alpha-1c/beta-2/alpha2delta-1 (Homo sapiens, UniProt P54289+Q08289+Q13936) (P54289 957-1103 limits assumed): as the sequence (P54289 957-1103 limits assumed) above
Chain of L-type calcium channel alpha-1c/beta-2/alpha2delta-1 (Homo sapiens, UniProt P54289+Q08289+Q13936) (Q08289 whole entry): as the sequence (Q08289 whole entry) above
Chain of L-type calcium channel alpha-1c/beta-2/alpha2delta-1 (Homo sapiens, UniProt P54289+Q08289+Q13936) (Q13936 whole entry): as the sequence (Q13936 whole entry) above

Compound | viability at 5 µM (PC-12 [1]) | viability at 10 µM (PC-12 [2]) | viability at 20 µM (PC-12 [3]) | viability at 40 µM (PC-12 [4]) | viability at 80 µM (PC-12 [5]) | viability at 100 µM (PC-12 [6]) | Activity (PC-12 [10]) | further results
C#CC#C[C@H](O)c1ccccc1 | 47.8% | 52.4% | 55% | 49.9% | 47.5% | 43.5% |  | 
CC(C)[Si](C#CC#C[C@H](O)c1ccccc1)(C(C)C)C(C)C | 60.1% | 66.6% | 58% | 58.2% | 53% | 51.9% | 47 nmol/mL | viability at 5 µM (PC-12 [7]): 60%; viability at 10 µM (PC-12 [8]): 67%; Activity (PC-12 [9]): 132 U/L; Activity (PC-12 [11]): 124 U/mg; inhibition at 10 µM [12]: 7.7%; inhibition at 30 µM [13]: 38.6%; inhibition at 100 µM [14]: 79.7%; IC50 [15]: 41.3 µM; viability at 1 µM (PC-12 [16]): ≤ 96%
CCCCCCCCC[C@@H](O)C#CC#C[Si](C(C)C)(C(C)C)C(C)C | 49.4% | 47.8% | 46.2% | 43.5% | 39.5% | 37.6% |  | 
C=C[C@@H](O)C#CC#CC/C=C\CCCCCCC |  |  |  |  |  |  | 68 nmol/mL | Survival (PC-12 [17]): 59%; Activity (PC-12 [18]): 211 U/L; Activity [19]: Active; inhibition at 10 µM [12]: 7.9%; inhibition at 30 µM [13]: 28.1%; inhibition at 100 µM [14]: 61.6%; IC50 [15]: 41.3 µM
CCCCCCCCC[C@H](C#CC#C[C@H](O)c1ccccc1)OC(=O)c1ccccc1 | 65.6% | 63.7% | 61.3% | 51.7% | 36.2% | 31.3% |  | 
CC(C)[Si](C#CC#C[C@@H](O)C1CCCC1)(C(C)C)C(C)C |  |  |  |  |  |  |  | viability at 20 µM (PC-12 [20]): 66%; viability at 40 µM (PC-12 [21]): 65%
COc1cccc([C@@H](O)C#CC#C[Si](C(C)C)(C(C)C)C(C)C)c1 |  |  |  |  |  |  |  | viability at 20 µM (PC-12 [20]): 61%; viability at 40 µM (PC-12 [21]): 65%
CCCCCCCCC[C@H](C#CC#C[Si](C(C)C)(C(C)C)C(C)C)OC(=O)c1ccccc1 | 50.4% | 47.9% | 47.5% | 46.4% | 46.4% | 43.9% |  | 
CC(C)[Si](C#CC#C[C@H](O)c1cccc(F)c1)(C(C)C)C(C)C |  |  |  |  |  |  | 53 nmol/mL | viability at 5 µM (PC-12 [7]): 83%; viability at 10 µM (PC-12 [8]): 76%; Activity (PC-12 [22]): Active; Activity (PC-12 [9]): 132 U/L; Activity (PC-12 [11]): 124 U/mg

— ChEMBL document CHEMBL4828723, “Synthesis and Biological Evaluation of Falcarinol-Type Analogues as Potential Calcium Channel Blockers” (J Nat Prod, 2021)
